Laboratory results published in ChEMBL document CHEMBL4152363, “Andrographolide derivative as STAT3 inhibitor that protects acute liver damage in mice” (Bioorg Med Chem, 2018).
pEC50: −log10 of the molar value.

target: T1, Signal transducer and activator of transcription 3 (Homo sapiens, UniProt P40763); test: Inhibition of IFNgamma-stimulated STAT3 activation in human AD293 cells incubated with IFNgamma for 16 hrs followed by compound addition measured after 24 hrs by luciferase reporter gene assay; format: cell-based; details: not given
In short: (§1)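 AD-293 or HeLa cells in DMEM/10% FBS stimulated with 20 pg/mL IFN-γ; compound treatment 24 h; luciferase activity measured in cell extracts; EC50 derived.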

T1 sequence (P40763 whole entry): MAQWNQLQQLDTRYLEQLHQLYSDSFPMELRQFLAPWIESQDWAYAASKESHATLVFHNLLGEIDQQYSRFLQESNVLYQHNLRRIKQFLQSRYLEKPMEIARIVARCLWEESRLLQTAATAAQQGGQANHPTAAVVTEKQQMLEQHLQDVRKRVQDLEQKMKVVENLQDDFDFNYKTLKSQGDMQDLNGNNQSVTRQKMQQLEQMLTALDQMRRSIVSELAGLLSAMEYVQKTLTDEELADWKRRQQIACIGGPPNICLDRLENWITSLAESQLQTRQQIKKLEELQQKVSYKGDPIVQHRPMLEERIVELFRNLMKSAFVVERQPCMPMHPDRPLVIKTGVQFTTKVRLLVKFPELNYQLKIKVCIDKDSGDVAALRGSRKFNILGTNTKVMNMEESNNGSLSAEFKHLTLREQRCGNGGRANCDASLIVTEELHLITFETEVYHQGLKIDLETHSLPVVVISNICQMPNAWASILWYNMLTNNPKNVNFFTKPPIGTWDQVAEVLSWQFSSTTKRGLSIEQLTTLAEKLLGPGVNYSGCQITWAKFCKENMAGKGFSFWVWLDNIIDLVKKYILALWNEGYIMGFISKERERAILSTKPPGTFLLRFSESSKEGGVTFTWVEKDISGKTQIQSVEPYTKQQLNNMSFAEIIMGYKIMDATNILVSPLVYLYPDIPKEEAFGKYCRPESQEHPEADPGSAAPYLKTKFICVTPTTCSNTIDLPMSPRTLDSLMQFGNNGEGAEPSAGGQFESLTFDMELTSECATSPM

SMILES | pEC50
C=C1CC[C@H]2[C@@](C)(CCC(=O)[C@@]2(C)CO[Si](C)(C)C(C)(C)C)[C@@H]1C/C=C1/C(=O)OC[C@H]1OC(C)=O | 5.71
C=C1CC[C@@H]2[C@](C)(CO)[C@H](O)CC[C@@]2(C)[C@@H]1C/C=C1/C(=O)OC[C@@H]1O[Si](C)(C)C(C)(C)C | < 5.00
C=C1CC[C@@H]2[C@](C)(CO[Si](C)(C)C(C)(C)C)[C@H](O)CC[C@@]2(C)[C@@H]1C/C=C1/C(=O)OC[C@@H]1OC(C)=O | 5.09
C=C1CC[C@H]2[C@@](C)(CCC(=O)[C@@]2(C)COC(C)=O)[C@@H]1C/C=C1/C(=O)OC[C@H]1O[Si](C)(C)C(C)(C)C | < 5.00
C=C1CC[C@H]2[C@@](C)(CCC(=O)[C@@]2(C)CO)[C@@H]1C/C=C1/C(=O)OC[C@@H]1O[Si](C)(C)C(C)(C)C | < 5.00
CC(C)(C)[Si](C)(C)OC[C@]1(C)C(=O)CC[C@@]2(C)[C@H](C/C=C3/C(=O)OC[C@H]3O[Si](C)(C)C(C)(C)C)[C@]3(CC[C@@H]21)CO3 | 5.36

target: T1, Signal transducer and activator of transcription 3; test: Inhibition of IL-6 stimulated STAT3 activation in human AD293 cells incubated with IL-6 for 16 hrs followed by compound addition measured after 6 hrs by luciferase reporter gene assay; format: cell-based; details: not given
In short: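 AD-293 cells stimulated with 2.5 μg/mL IL-6; compound treatment 6 h; luciferase activity read from cell extracts; EC50 derived.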

SMILES | pEC50
C=C1CC[C@H]2[C@@](C)(CCC(=O)[C@@]2(C)CO[Si](C)(C)C(C)(C)C)[C@@H]1C/C=C1/C(=O)OC[C@H]1OC(C)=O | 6.00
C=C1CC[C@@H]2[C@](C)(CO)[C@H](O)CC[C@@]2(C)[C@@H]1C/C=C1/C(=O)OC[C@@H]1O[Si](C)(C)C(C)(C)C | < 5.00
C=C1CC[C@@H]2[C@](C)(CO[Si](C)(C)C(C)(C)C)[C@H](O)CC[C@@]2(C)[C@@H]1C/C=C1/C(=O)OC[C@@H]1OC(C)=O | 5.49
C=C1CC[C@H]2[C@@](C)(CCC(=O)[C@@]2(C)COC(C)=O)[C@@H]1C/C=C1/C(=O)OC[C@H]1O[Si](C)(C)C(C)(C)C | < 5.00
C=C1CC[C@H]2[C@@](C)(CCC(=O)[C@@]2(C)CO)[C@@H]1C/C=C1/C(=O)OC[C@@H]1O[Si](C)(C)C(C)(C)C | < 5.00
CC(C)(C)[Si](C)(C)OC[C@]1(C)C(=O)CC[C@@]2(C)[C@H](C/C=C3/C(=O)OC[C@H]3O[Si](C)(C)C(C)(C)C)[C@]3(CC[C@@H]21)CO3 | < 5.00

target: T1, Signal transducer and activator of transcription 3; test: Inhibition of […] activation in human AD293 cells incubated […] for 16 hrs followed by compound addition measured after 4 hrs by luciferase reporter gene assay; format: cell-based; details: not given

SMILES | pEC50
C=C1CC[C@H]2[C@@](C)(CCC(=O)[C@@]2(C)CO[Si](C)(C)C(C)(C)C)[C@@H]1C/C=C1/C(=O)OC[C@H]1OC(C)=O | 5.12
C=C1CC[C@@H]2[C@](C)(CO)[C@H](O)CC[C@@]2(C)[C@@H]1C/C=C1/C(=O)OC[C@@H]1O[Si](C)(C)C(C)(C)C | < 5.00
C=C1CC[C@@H]2[C@](C)(CO[Si](C)(C)C(C)(C)C)[C@H](O)CC[C@@]2(C)[C@@H]1C/C=C1/C(=O)OC[C@@H]1OC(C)=O | 5.14
C=C1CC[C@H]2[C@@](C)(CCC(=O)[C@@]2(C)COC(C)=O)[C@@H]1C/C=C1/C(=O)OC[C@H]1O[Si](C)(C)C(C)(C)C | < 5.00
C=C1CC[C@H]2[C@@](C)(CCC(=O)[C@@]2(C)CO)[C@@H]1C/C=C1/C(=O)OC[C@@H]1O[Si](C)(C)C(C)(C)C | < 5.00
CC(C)(C)[Si](C)(C)OC[C@]1(C)C(=O)CC[C@@]2(C)[C@H](C/C=C3/C(=O)OC[C@H]3O[Si](C)(C)C(C)(C)C)[C@]3(CC[C@@H]21)CO3 | < 5.00

system: not listed separately; test: (§2) Cytotoxicity against human AD293 cells; format: cell-based; details: AD293 cells
In short: (§3)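 AD-293 or HeLa cells grown in high-glucose DMEM with 10% FBS and 1% penicillin-streptomycin; compound exposure 24 h; cytotoxicity reported as CC10.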

SMILES | CC50 [µM]
C=C1CC[C@H]2[C@@](C)(CCC(=O)[C@@]2(C)CO[Si](C)(C)C(C)(C)C)[C@@H]1C/C=C1/C(=O)OC[C@H]1OC(C)=O | 7.35
C=C1CC[C@@H]2[C@](C)(CO[Si](C)(C)C(C)(C)C)[C@H](O)CC[C@@]2(C)[C@@H]1C/C=C1/C(=O)OC[C@@H]1OC(C)=O | 6.83

system: AD293; test: as §2; format: cell-based; details: ad293; in short: as §3

SMILES | CC10 [µM]
C=C1CC[C@@H]2[C@](C)(CO)[C@H](O)CC[C@@]2(C)[C@@H]1C/C=C1/C(=O)OC[C@@H]1O[Si](C)(C)C(C)(C)C | > 10
C=C1CC[C@H]2[C@@](C)(CCC(=O)[C@@]2(C)COC(C)=O)[C@@H]1C/C=C1/C(=O)OC[C@H]1O[Si](C)(C)C(C)(C)C | > 10
C=C1CC[C@H]2[C@@](C)(CCC(=O)[C@@]2(C)CO)[C@@H]1C/C=C1/C(=O)OC[C@@H]1O[Si](C)(C)C(C)(C)C | > 10
CC(C)(C)[Si](C)(C)OC[C@]1(C)C(=O)CC[C@@]2(C)[C@H](C/C=C3/C(=O)OC[C@H]3O[Si](C)(C)C(C)(C)C)[C@]3(CC[C@@H]21)CO3 | > 10

target: T1, Signal transducer and activator of transcription 3; test: Inhibition of IFNgamma-stimulated STAT3 activation in human HeLa cells incubated with IFNgamma for 16 hrs followed by compound addition measured after 24 hrs by luciferase reporter gene assay; format: cell-based; details: not given; in short: as §1

SMILES | pEC50
C=C1CC[C@H]2[C@@](C)(CCC(=O)[C@@]2(C)CO[Si](C)(C)C(C)(C)C)[C@@H]1C/C=C1/C(=O)OC[C@H]1OC(C)=O | 5.35
C=C1CC[C@@H]2[C@](C)(CO)[C@H](O)CC[C@@]2(C)[C@@H]1C/C=C1/C(=O)OC[C@@H]1O[Si](C)(C)C(C)(C)C | < 5.00
C=C1CC[C@@H]2[C@](C)(CO[Si](C)(C)C(C)(C)C)[C@H](O)CC[C@@]2(C)[C@@H]1C/C=C1/C(=O)OC[C@@H]1OC(C)=O | 5.03
C=C1CC[C@H]2[C@@](C)(CCC(=O)[C@@]2(C)COC(C)=O)[C@@H]1C/C=C1/C(=O)OC[C@H]1O[Si](C)(C)C(C)(C)C | < 5.00
C=C1CC[C@H]2[C@@](C)(CCC(=O)[C@@]2(C)CO)[C@@H]1C/C=C1/C(=O)OC[C@@H]1O[Si](C)(C)C(C)(C)C | < 5.00
CC(C)(C)[Si](C)(C)OC[C@]1(C)C(=O)CC[C@@]2(C)[C@H](C/C=C3/C(=O)OC[C@H]3O[Si](C)(C)C(C)(C)C)[C@]3(CC[C@@H]21)CO3 | < 5.00

target: T1, Signal transducer and activator of transcription 3; test: Inhibition of […] activation in human HeLa cells incubated […] for 16 hrs followed by compound addition measured after 4 hrs by luciferase reporter gene assay; format: cell-based; details: not given
In short: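 NF-κB pathway in AD-293 or HeLa cells stimulated with 50 ng/mL TNF-α; compound treatment 4 h; luciferase activity read from cell extracts; EC50 derived.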

SMILES | pEC50
C=C1CC[C@H]2[C@@](C)(CCC(=O)[C@@]2(C)CO[Si](C)(C)C(C)(C)C)[C@@H]1C/C=C1/C(=O)OC[C@H]1OC(C)=O | 5.34
C=C1CC[C@@H]2[C@](C)(CO)[C@H](O)CC[C@@]2(C)[C@@H]1C/C=C1/C(=O)OC[C@@H]1O[Si](C)(C)C(C)(C)C | < 5.00
C=C1CC[C@@H]2[C@](C)(CO[Si](C)(C)C(C)(C)C)[C@H](O)CC[C@@]2(C)[C@@H]1C/C=C1/C(=O)OC[C@@H]1OC(C)=O | 5.00
C=C1CC[C@H]2[C@@](C)(CCC(=O)[C@@]2(C)COC(C)=O)[C@@H]1C/C=C1/C(=O)OC[C@H]1O[Si](C)(C)C(C)(C)C | < 5.00
C=C1CC[C@H]2[C@@](C)(CCC(=O)[C@@]2(C)CO)[C@@H]1C/C=C1/C(=O)OC[C@@H]1O[Si](C)(C)C(C)(C)C | < 5.00
CC(C)(C)[Si](C)(C)OC[C@]1(C)C(=O)CC[C@@]2(C)[C@H](C/C=C3/C(=O)OC[C@H]3O[Si](C)(C)C(C)(C)C)[C@]3(CC[C@@H]21)CO3 | < 5.00

system: HeLa; test: Cytotoxicity against human HeLa cells; format: cell-based; details: not given; in short: as §3

SMILES | CC10 [µM]
C=C1CC[C@H]2[C@@](C)(CCC(=O)[C@@]2(C)CO[Si](C)(C)C(C)(C)C)[C@@H]1C/C=C1/C(=O)OC[C@H]1OC(C)=O | > 10
C=C1CC[C@@H]2[C@](C)(CO)[C@H](O)CC[C@@]2(C)[C@@H]1C/C=C1/C(=O)OC[C@@H]1O[Si](C)(C)C(C)(C)C | > 10
C=C1CC[C@@H]2[C@](C)(CO[Si](C)(C)C(C)(C)C)[C@H](O)CC[C@@]2(C)[C@@H]1C/C=C1/C(=O)OC[C@@H]1OC(C)=O | > 10
C=C1CC[C@H]2[C@@](C)(CCC(=O)[C@@]2(C)COC(C)=O)[C@@H]1C/C=C1/C(=O)OC[C@H]1O[Si](C)(C)C(C)(C)C | > 10
C=C1CC[C@H]2[C@@](C)(CCC(=O)[C@@]2(C)CO)[C@@H]1C/C=C1/C(=O)OC[C@@H]1O[Si](C)(C)C(C)(C)C | > 10
CC(C)(C)[Si](C)(C)OC[C@]1(C)C(=O)CC[C@@]2(C)[C@H](C/C=C3/C(=O)OC[C@H]3O[Si](C)(C)C(C)(C)C)[C@]3(CC[C@@H]21)CO3 | > 10
